Screening data (PubChem BioAssay)
Most compounds without a hit are left out; they make up all but 1.8% or so of the library.
CAL PDZ FP-1: CAL PDZ (human) peptide binding inhibition. hit rate 0.92% among 300,000. inhibition, % at 24.9 µM. purified CAL PDZ, TMR-peptide fluorescence polarization, 1 h;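 active = mean inhibition of at least 30% with at least half of replicates also reaching 30%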;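 also: 0% = DMSO neutral control and 100% = excess unlabeled competitor peptide PRC23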
Tn6 DDE FP: inhibitors of Tn6 peptide binding to human fibrin DD(E); Fibrin DD(E) TRITC-Tn6 fluorescence polarization displacement; inhibition, % at 8.3 µM; hit rate 0.21% among 370,000; AID 720509;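 active = inhibition above a per-campaign cutoff: mean of compounds within control limits plus 3 SD, cut at about 15% in these data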;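 also: 0% = median of all compound wells on the plate and 100% = blocking peptide control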
Target sequence (P02675 whole entry, looked up): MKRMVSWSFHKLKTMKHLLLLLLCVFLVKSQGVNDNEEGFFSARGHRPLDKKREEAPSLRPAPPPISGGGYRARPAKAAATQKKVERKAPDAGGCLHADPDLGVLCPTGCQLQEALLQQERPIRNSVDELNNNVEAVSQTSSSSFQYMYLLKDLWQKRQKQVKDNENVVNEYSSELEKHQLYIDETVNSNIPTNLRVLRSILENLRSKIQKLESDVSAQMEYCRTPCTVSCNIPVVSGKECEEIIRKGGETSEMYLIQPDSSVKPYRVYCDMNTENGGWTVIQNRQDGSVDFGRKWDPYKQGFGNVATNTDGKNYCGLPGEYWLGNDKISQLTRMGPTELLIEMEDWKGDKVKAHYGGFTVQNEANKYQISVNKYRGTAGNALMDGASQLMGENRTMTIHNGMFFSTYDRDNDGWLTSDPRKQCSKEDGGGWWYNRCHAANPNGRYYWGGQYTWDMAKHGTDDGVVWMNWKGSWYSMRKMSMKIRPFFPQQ
CAL PDZ FP-2: inhibitors of human CAL PDZ peptide binding. Q9HD26. inhibition, % at 20 µM. AID 504414. hit rate 0.02% among 330,000. purified CAL PDZ, TMR-peptide fluorescence polarization, 1 h;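 active = highest replicate inhibition of at least 40%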;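 also: plate controls were DMSO neutral control wells for no effect and unlabeled competitor peptide control wells for full effect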
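Material – purified CerCALP PDZ construct · Detection – FP readout, S and P plane fluorescence · Measure – percent inhibition from loss of millipolarization · Controls – unlabelled peptide for full inhibition, DMSO wells as neutral · Probe or stimulus – TMR-labelled reporter peptide T*-PRC34 bound in PDZ groove · Times – 1 h at RT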
Tn7 DDE FP: DD(E)-Tn7 binding inhibition, primary FP screen; P02675; FP displacement of FITC-Tn7 peptide from fibrin DD(E); 0% = median of compound wells per plate; inhibition, % at 8.3 µM; hit rate 0.13% among 370,000; AID 720508;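 active = inhibition above the mean of compounds falling within the control limits plus 3 SD of them, cut at about 14% in these data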;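 also: 0% = plate median of compound wells and 100% = 10 µM Aha-Tn7 peptide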
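assay system = human clot-derived fibrin DD(E) complex | quantity = Fibrin-DD(E) at 2 µM final | timing = 10 min preincubation, 3 h with tracer, room temperature | signal = fluorescence polarization | measure = percent inhibition | benchmarks = high control wells with 10 µM unlabelled Aha-Tn7 peptide (full inhibition) | replicates = singlicate testing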
ARNT TACC3 PPI: ARNT/TACC3 interaction disruption. hit rate 0.66% among 390,000. AlphaScreen His-ARNT PAS-B/GST-TACC3 binding, luminescence; TACC3 fragment carries E629A point mutation. AID 623870. inhibition, % at 9.99 µM. Q9Y6A5;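 active = mean inhibition of replicates at least 50% and at least half of replicates each reaching 50%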;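 also: 0% = complete ARNT plus TACC3 wells and 100% = ARNT alone without TACC3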
GRK2 aptamer HTS: human GRK2 inhibition via aptamer displacement; hit rate 0.59% among 330,000; bead flow cytometry, FAM-aptamer displacement from GRK2; inhibition of aptamer binding, % at 10 µM;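 active = inhibition of aptamer binding above 40%, roughly 3 SD of noise, on plates passing a quality check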;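 also: median bead fluorescence of bound FAM aptamer so fluorescent compounds give negative values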
* hit, by the source's call; / = no result shown; + = active, no number.

SMILES	CAL PDZ FP-1	Tn6 DDE FP	CAL PDZ FP-2	Tn7 DDE FP	ARNT TACC3 PPI	GRK2 aptamer HTS
CO[C@@H]1CN(C)C(=O)c2cc(NS(=O)(=O)Cc3ccccc3)ccc2OC[C@@H](C)N(Cc2nccs2)C[C@H]1C	/	/	/	/	9	/
Cc1nn(-c2ccccc2)c(C)c1C(=O)Nc1nnc(-c2ccco2)o1	-1	-5	-2	-3	49*	0
COc1cc2nc(=S)n(CCCN3CCOCC3)c(N)c2cc1OC	5	/	-2	/	56*	/
COc1ccc(OC)c2sc(N3CCc4ccccc4C3)nc12	33*	-6	-1	-6	-1	0
Cc1ccc(C2C(C#N)=C(N)Oc3n[nH]c(-c4cccs4)c32)cc1 (stereo not given)	2	3	-3	2	-3	2
Cc1ccc(C)c(S(=O)(=O)Nc2ccc(C(=O)N3CCCCC3)cc2)c1	-8	2	-1	-4	1	2
COc1cc(/C=N/Nc2ccc(Cl)c(C(=O)O)c2)ccc1OC(=O)c1ccc(F)cc1	-3	-3	-1	2	5	0
Cc1ccc(NC(=O)C2CC(=O)N(CCc3ccccc3)C2)cc1Cl (stereo not given)	80*	-8	-3	-1	-3	2
O=C(Nc1ccc2c(c1)OCO2)c1cc(-c2cccnc2)nc2ccccc12	40*	-7	0	-8	2	0
COc1cccc(CNC(=O)CCS(=O)(=O)c2ccc3c(c2)NC(=O)C(C)S3)c1 (stereo not given)	-4	-6	-2	0	/	20
O=S(=O)(c1cccc(-c2n[nH]c(=S)o2)c1)N1CCOCC1	98*	-8	-1	-4	-4	0
CCN(CC)S(=O)(=O)c1ccc(NC(=S)NC(=O)C2CCC2)cc1	54*	-4	-1	-3	-3	/
O=C(NS(=O)(=O)N1CCOCC1)C1=C(N2CCCC2)COC1=O	-2	11	-1	-5	-1	0
O=C(Nc1ccc(F)cc1)c1cc(-c2ccccc2)no1	109*	-1	0	0	-10	0
CC(Oc1ccccc1)C(=O)N1CCN(c2ccc(N3CCCCCC3)nn2)CC1 (stereo not given)	-4	10	-1	0	5	0
CCCNC(=O)c1cc(-c2ccc(Br)cc2)on1	33*	-1	-2	-5	1	0
CCOC(=O)C1=C(C)N=c2s/c(=C/c3cccc([N+](=O)[O-])c3O)c(=O)n2C1c1cc(OC)c(OC)c(OC)c1 (stereo not given)	0	-8	/	-2	74*	2
C/C(=C\c1ccccc1)C(=O)Nc1ccc(S(=O)(=O)Nc2ncccn2)cc1	/	-1	-1	4	-7	0
CCn1cc(C(=O)NC2CCCCCC2)c2cc(OC)c(OC)cc2c1=O	48*	1	-1	-5	3	0
C/C(=N\NC(=O)c1c[nH]c2ccccc12)c1ccco1	-2	-4	0	-2	30	2
Cc1ccccc1C(=O)c1cccn1CC(=O)NCc1cccc(Cl)c1	-1	0	-3	7	-14	0
O=C(N/N=C/c1c[nH]c2ccccc12)c1ccccc1	37*	13	0	-6	3	2
Cc1noc(C)c1NC(=O)Nc1ccc2c(c1)C(=O)N([C@@H](C)CO)C[C@@H](C)[C@H](CN(C)C(=O)Nc1c(C)noc1C)O2	/	/	/	/	-2	/
N#C/C(=C/c1cn[nH]c1-c1ccc(Br)cc1)C(=O)O	33*	-10	-2	-2	0	0
COc1cc(NS(=O)(=O)c2ccc(C)cc2)c2ncccc2c1	-2	5	0	0	6	1
CCOc1ccc(NC(=O)C(C)Sc2nnc(C)n2C)cc1 (stereo not given)	1	1	0	1	/	1
